# Compounds with a hit are over-represented: about 2.2% of the library has one in this group of screens.
# NR2E3 ag-1: agonists of human NR2E3 nuclear receptor; Q9Y5X4; AID 602229; inhibition of corepressor binding, % at 3.98 µM; CHO-S Gal4-NCOR/VP16-NR2E3 two-hybrid, luciferase; 360,000 compounds, 0.35% hits;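 active = inhibition above the mean of all tested compounds plus 3 SD, cut at about 70% in these data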;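 note: 0% = DMSO with NR2E3 transfected cells and 100% = cells lacking NR2E3 construct; higher means lower luciferase signal from less NR2E3 corepressor binding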
# Target sequence (Q9Y5X4 whole entry, looked up, the tested form may be a part): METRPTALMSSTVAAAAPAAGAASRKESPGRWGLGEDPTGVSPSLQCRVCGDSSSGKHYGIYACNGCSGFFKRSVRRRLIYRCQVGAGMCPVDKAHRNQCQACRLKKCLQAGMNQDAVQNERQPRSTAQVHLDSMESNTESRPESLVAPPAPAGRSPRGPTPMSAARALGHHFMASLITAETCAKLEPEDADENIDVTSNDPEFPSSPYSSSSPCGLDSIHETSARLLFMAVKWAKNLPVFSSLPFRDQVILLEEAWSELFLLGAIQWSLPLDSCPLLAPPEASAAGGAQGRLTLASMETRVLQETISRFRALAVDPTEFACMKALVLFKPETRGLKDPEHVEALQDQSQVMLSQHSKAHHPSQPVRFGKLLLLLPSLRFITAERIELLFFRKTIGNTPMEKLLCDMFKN
# Jurkat NFkB inh: inhibitors of the PMA/ionomycin-induced NF-kB reporter in Jurkat cells. 330,000 compounds, 0.53% hits. AID 435003. inhibition, % at 4 µM. PMA/ionomycin-induced NF-kB luciferase reporter, luminescence; in the data active = inhibition above about 50%
# FGF22 binding: shifts melting point of recombinant human FGF22; Q9HCT0; recombinant FGF22 thermal shift, SYPRO orange fluorescence; percent of sucrose octasulfate shift, DMSO zero; activity (Tm shift, normalised), % at 9.99 µM; 340,000 compounds, 1.5% hits;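 active = mean Tm shift, scaled 0 neutral to 100 positive control, at about 1.3% or above, every replicate too, limit read from the data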
# Target sequence (Q9HCT0 whole entry, looked up): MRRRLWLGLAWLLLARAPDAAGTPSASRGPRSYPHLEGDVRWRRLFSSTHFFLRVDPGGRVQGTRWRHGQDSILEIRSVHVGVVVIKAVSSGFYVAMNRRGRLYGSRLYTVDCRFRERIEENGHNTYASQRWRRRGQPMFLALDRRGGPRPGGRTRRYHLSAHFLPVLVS
# miR122 inh: miR-122 inhibition in Huh7 cells; Huh7 miR-122 Renilla luciferase sensor, 48 h; neutral wells = 0, positive control = 100; activation (reporter increase), % at 12.5 µM; 340,000 compounds, 0.3% hits; AID 602342;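 active = mean replicate activation score at least 90 and every replicate individually at or above 90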;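 note: higher luciferase means less miR-122 activity so hits act as miR-122 inhibitors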
# 697 NFkB inh: inhibitors of the PMA/ionomycin-induced NF-kB reporter in 697 B cells; inhibition, % at 4 µM; AID 435022; 330,000 compounds, 0.33% hits; 697 B-cell NF-kB luciferase reporter, 16 h; in the data active = inhibition above about 35%
# NR2E3 ag-2: NR2E3 (human) agonism; Q9Y5X4; GST-NR2E3/biotin-RetCOR TR-FRET, 1536-well; inhibition of corepressor binding, % at 4.78 µM; 320,000 compounds, 0.12% hits; AID 2300;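 active = percent inhibition above the cutoff of mean plus 3 SD of all tested compounds, set per screening campaign, cut at about 20% in these data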;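 note: 0% = DMSO wells and 100% = biotin wells as full block of FRET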
#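 System: GST-tagged NR2E3 plus biotinylated RetCOR corepressor; Amount: 1.35 nM GST-tagged NR2E3 final; Dosing: single nominal compound dose of 4.8 µM; Schedule: 5 h incubation at 4 °C; Technique: TR-FRET with europium anti-GST and streptavidin-D2, 340 nm excitation; Controls: biotin wells as high control, 0.6% DMSO wells as low control.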
# Numbers without * were called inactive; . = no result shown; ! = a repeat was not active; [ ] = another dose, or the depositor's remark.
SMILES,NR2E3 ag-1,Jurkat NFkB inh,FGF22 binding,miR122 inh,697 NFkB inh,NR2E3 ag-2
COc1cccc(-c2cccc(-c3nc(C(=O)NCCCN4CCOCC4)cc4c3[C@@H](CCO)N(S(=O)C(C)(C)C)C4)c2)c1 (some centres not stated),.,.,1,.,.,.
CCc1nnc(NS(=O)(=O)c2ccc(NC(=O)/C=C/c3ccccc3Cl)cc2)s1,11,2,1.8*,.,5,-5
C[C@H](CO)N1C[C@H](C)[C@@H](CN(C)Cc2ccncc2)Oc2ncc(C#CCN(C)C)cc2C1=O,.,.,0,-3[16.7 µM],.,.
CC(CCCC(C)(C)O)NC(=O)c1ccc(OC2CCN(C(=O)C3CC3)CC2)cc1 (configuration not stated),-54,6,43*,.,9,5
C[C@@H]1CN([C@H](C)CO)C(=O)c2cccc(NS(=O)(=O)c3cccs3)c2O[C@@H]1CN(C)Cc1ccc(C(=O)Nc2ccccc2N)cc1,.,.,0,.,.,.
C[C@H]1CN([C@@H](C)CO)S(=O)(=O)c2ccc(Br)cc2O[C@H]1CN(C)S(=O)(=O)c1ccccc1F,-11,.,0,179*![16.7 µM],.,.
CC(C)NC(=O)Nc1ccc2c(c1)C(=O)N([C@H](C)CO)C[C@H](C)[C@@H](CN(C)C(=O)Nc1ccccc1)OCCCC[C@@H](C)O2,.,.,0,0[16.7 µM],.,.
COc1ccc(NC(=O)COc2nc3ccccc3nc2N2CCOCC2)c(OC)c1,-7,-14,43*,.,12,2
COc1cccc(CNC(=O)C2CCN(S(=O)(=O)c3ccc4c(c3)CC(C)N4C(=O)C3CC3)CC2)c1 (configuration not stated),1,0,0,-10,4,1
C/C(=N/OCO/N=C(\C)c1ccccc1)c1ccccc1,-3,-14,0,-7,-40,-1
O=C(O)c1ccccc1C(=O)N1N=C2/C(=C/c3cccc([N+](=O)[O-])c3)CCCC2C1c1cccc([N+](=O)[O-])c1 (configuration not stated),-12,-12,2.3*,.,2,1
Cc1ccccc1CN1CCc2cc([N+](=O)[O-])ccc21,7,16,0,.,3,2
CCOC(=O)C1(CC2CC2)CCN(C(=O)c2cc(C)nc3ccc(CC)cc23)CC1,14,10,44*,-2,-3,3
COc1cc(C)c(C(=O)Oc2cc(C)c(C(=O)O)c(O)c2C)c(O)c1C,32,0,1.6*,-2,31,1
O=c1c(Oc2ccccc2F)coc2cc(OCc3cnn(-c4ccccc4)c3)ccc12,-18,16,43*,.,-5,4
CCOc1ccc(N2C(=O)/C(=C\c3ccc(O)c(OC)c3)S(=O)(=O)C2c2cccc([N+](=O)[O-])c2)cc1 (configuration not stated),11,-15,44*,-13,16,7
Cc1sc2nc(SCC(=O)O)[nH]c(=O)c2c1C,5,5,43*,.,6,2
C=CCNC(=O)/C(C#N)=C/c1ccccc1Cl,-15,-12,43*,.,-5,2
C=CC[C@]1(C(=O)NCc2ccccc2)N=C(c2ccc(OCCCO)cc2)O[C@H]1c1ccccc1,.,.,0,.,.,.
COc1ccc(CN(C)C[C@H]2OCCCC[C@@H](C)Oc3ccc(NC(=O)Nc4ccc(OC)cc4)cc3C(=O)N([C@@H](C)CO)C[C@H]2C)cc1,.,.,0,-6[16.7 µM],.,.
Cc1ccccc1S(=O)(=O)N[C@@H]1CC[C@@H](CCn2cc(-c3ccccc3)nn2)O[C@H]1CO,.,.,0,.,.,.
O=C(C[C@H]1C=C[C@@H](NC(=O)c2ccc(F)cc2)[C@H](CO)O1)NCCc1ccccc1,.,.,0,.,.,.
C[C@H]1CN([C@@H](C)CO)C(=O)c2cc(C3=CCCC3)cnc2O[C@@H]1CN(C)C(=O)CN(C)C,.,.,0,-1[16.7 µM],.,.
Cc1noc(C)c1NC(=O)N(C)C[C@H]1OCCCC[C@H](C)Oc2ccc(NC(=O)NC3CCCCC3)cc2C(=O)N([C@@H](C)CO)C[C@@H]1C,.,.,1.4*,6[16.7 µM],.,.
CC(=O)NS(=O)(=O)c1ccc(NC(=S)NC(=O)CC(C)C)cc1,1,-9,0,-4,-1,1
SMILES,NR2E3 ag-1,Jurkat NFkB inh,FGF22 binding,miR122 inh,697 NFkB inh,NR2E3 ag-2
COc1cc(/C=N/NC(=O)c2ccc(COc3cc(C)ccc3C(C)C)cc2)cc(OC)c1O,-93,3,.,.,-144,1
CC1(C)CN=C(c2ccccc2)NC1,-5,.,43*,.,.,.
O=C(C[C@H]1C[C@H]2c3cc(NC(=O)Cc4ccncc4)ccc3O[C@H]2[C@H](CO)O1)NCc1ccc2c(c1)OCO2,.,.,0,4[16.7 µM],.,.
CCNC(=O)[C@H]1[C@H](CO)[C@H]2Cn3c(ccc(-c4ccccc4)c3=O)[C@@H]1N2C(=O)C1CC1,.,.,0,1[16.7 µM],.,.
C[C@@H]1CN([C@H](C)CO)S(=O)(=O)c2ccc(Br)cc2O[C@H]1CN(C)Cc1cncnc1,.,.,-1,14[16.7 µM],.,.
CCCCCOc1ccc(/C(C)=N/NC2=NCCN2)cc1,-3,42,0,3,-7,5
CC(C)Cn1c(/C=C/c2ccccc2)nc2ccccc21,-114,-22,.,1,-65,2
CC12C(=O)N(c3nccs3)C(=O)C1(C)C1CCC2O1 (configuration not stated),-14,.,43*,5,.,.
CN1C(=O)c2cc(NC(=O)c3ccc(F)cc3)ccc2OC[C@@H]2O[C@H](CC(=O)O)CC[C@@H]21,.,.,0,1[16.7 µM],.,.
CCc1cc(CNC(=O)CC2C(=O)NCCN2Cc2cccc(OC)c2)on1 (configuration not stated),2,2,44*,.,0,3
COc1cccc(NC(=O)N2C[C@@H](O)COC[C@H]3O[C@H](CC(=O)NC4Cc5ccccc5C4)CC[C@@H]32)c1,.,.,0,-4[16.7 µM],.,.
Cc1ccc(N/C(N)=N/c2nc(C)cc(C)n2)cc1,-9,3,.,-2,4,-3
CC(=O)Nc1cc2c(cc1Cl)-c1ccc(F)cc1C2O (configuration not stated),-46,.,44*,.,.,.
Cc1ccc(S(=O)(=O)N2C[C@]3(O)C[C@@H]4C(=O)N(c5ccccc5)C(=O)[C@@H]4C[C@]3(OC(=O)Nc3cccs3)C2)cc1,-5,.,43*,2,.,.
Nc1cc2c(cc1Br)-c1ccc(F)cc1C2O (configuration not stated),-56,.,0,.,.,.
C[C@@H]1CN([C@@H](C)CO)S(=O)(=O)c2ccc(-c3cncnc3)cc2O[C@H]1CN(C)C(=O)CN(C)C,.,.,0,5[16.7 µM],.,.
COCC#Cc1cnc2c(c1)C(=O)N([C@@H](C)CO)C[C@@H](C)[C@H](CN(C)C(=O)C1CCCCC1)O2,.,.,0,-2[16.7 µM],.,.
CC(=O)c1cccc(NS(=O)(=O)c2ccc3c(c2)oc(=O)n3C)c1,5,8,.,208*,4,-1
Brc1ccc2c(c1)-c1ccccc1C1=NCCN12,-79,.,43*,28,.,.
COC(=O)/C=C1/C(=O)N/C(=N\c2nc(C)cc(C)n2)N1c1ccc(OC)cc1,6,7,44*,3,6,-1
